Experimental data as given in ChEMBL document CHEMBL4311948, “Exploring the Natural Piericidins as Anti-Renal Cell Carcinoma Agents Targeting Peroxiredoxin 1” (J Med Chem, 2019).

Assays:
ACHN [1] = assay: Cytotoxicity against human ACHN cells assessed as reduction in cell viability measured after 72 hrs by CCK8 assay; type: functional, cell-based
In short: (§1)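 Cells were grown in 10% FBS medium: MEM for ACHN, RPMI1640 for OS-RC-2 and 786-O, DMEM for HK-2. They were seeded at 400–800 cells/well in 384-well plates and treated with a range of compound concentrations or solvent control, with sorafenib as positive control. After 72 h, CCK-8 absorbance was read at 450 nm in triplicate, and IC50 was taken from dose-response curves.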

786-0 = assay: Cytotoxicity against human 786-O cells assessed as reduction in cell viability measured after 72 hrs by CCK8 assay; type: functional, cell-based; conditions: 786-0, 72 h; in short: as §1
OS-RC-2 = assay: Cytotoxicity against human OS-RC2 cells assessed as reduction in cell viability measured after 72 hrs by CCK8 assay; type: functional, cell-based; conditions: OS-RC-2, 72 h; in short: as §1
HK-2 = assay: Cytotoxicity against human HK2 cells assessed as reduction in cell viability measured after 72 hrs by CCK8 assay; type: cell-based; conditions: HK-2, 72 h; in short: as §1
ACHN [2] = assay: Cytotoxicity against human ACHN cells harboring shPRDX1 gene assessed as reduction in cell viability measured after 72 hrs by CCK8 assay; type: functional, cell-based; conditions: Homo sapiens, ACHN, 72 h; read-out: IC50
In short: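 Transfectants were selected with puromycin (1 μg/mL), and knockdown was confirmed by immunoblot. Viability was read by CCK-8 after 72 h of compound exposure in 384-well plates at 400–800 cells/well in MEM with 10% FBS, and IC50 was taken from dose-response curves.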

C/C=C(\C)[C@H](O[C@@H]1O[C@H](CO)[C@@H](O)[C@H](O)[C@H]1O)[C@H](C)/C=C(C)/C=C/C/C(C)=C/Cc1nc(OC)cc(O)c1C
IC50 (ACHN [1]): 3.8 µM | IC50 (786-0): 15 µM | IC50 (OS-RC-2): 14 µM

C/C=C(\C)[C@H](O[C@@H]1O[C@H](CO[C@H]2O[C@H](CO)[C@H](O)[C@H](O)[C@H]2O)[C@@H](O)[C@H](O)[C@H]1O)[C@H](C)/C=C(C)/C=C/C/C(C)=C/Cc1nc(OC)c(OC)c(O)c1C
IC50 (ACHN [1]): 4.5 µM | IC50 (786-0): > 100 µM | IC50 (HK-2): > 100 µM | IC50 (ACHN [2]): 9 µM | IC50 (OS-RC-2): > 100 µM

C/C=C(\C)C(=O)[C@H](C)/C=C(C)/C=C/C/C(C)=C/Cc1nc(OC)c(OC)c(O)c1C
IC50 (ACHN [1]): > 100 µM | IC50 (786-0): > 100 µM | IC50 (ACHN [2]): > 100 µM | IC50 (OS-RC-2): 22 µM

COc1nc(C/C=C(\C)C/C(C)=C/C(C)=C/[C@@H](C)[C@@H](O)[C@]2(C)O[C@H]2C)c(C)c(O)c1OC
IC50 (ACHN [1]): > 100 µM | IC50 (786-0): > 100 µM | IC50 (HK-2): > 100 µM | IC50 (ACHN [2]): > 100 µM | IC50 (OS-RC-2): 22 µM

COc1nc(C/C=C(\C)C/C(C)=C/C(C)=C/[C@@H](C)[C@@H](O)/C(C)=C/[C@@](C)(O)[C@H](C)O)c(C)c(O)c1OC
IC50 (ACHN [1]): 3.8 µM | IC50 (786-0): > 100 µM | IC50 (HK-2): 63 µM | IC50 (ACHN [2]): 13 µM | IC50 (OS-RC-2): 4.1 µM

C/C=C(\C)[C@H](O[C@@H]1O[C@H](CO)[C@@H](O)[C@H](O)[C@H]1O)[C@H](C)/C=C/C=C/C/C(C)=C/Cc1nc(OC)c(OC)c(O)c1C
IC50 (ACHN [1]): 0.31 µM | IC50 (786-0): 0.99 µM | IC50 (OS-RC-2): 2.6 µM

COc1nc(C/C=C(\C)C/C=C/C(C)=C/[C@@H](C)[C@@H](O[C@@H]2O[C@H](CO[C@H]3O[C@H](CO)[C@@H](O)[C@H](O)[C@H]3O)[C@@H](O)[C@H](O)[C@H]2O)/C(C)=C/CO)c(C)c(O)c1OC
IC50 (ACHN [1]): 23 µM | IC50 (786-0): > 100 µM | IC50 (HK-2): > 100 µM | IC50 (ACHN [2]): 58 µM | IC50 (OS-RC-2): > 100 µM

C/C=C(\C)[C@H](O[C@@H]1O[C@H](CO)[C@@H](O)[C@H](O)[C@H]1O)[C@H](C)/C=C(C)/C=C/C/C(C)=C/Cc1nc(OC)c(OC)c(O[C@@H]2O[C@H](CO)[C@@H](O)[C@H](O)[C@H]2O)c1C
IC50 (ACHN [1]): 28 µM | IC50 (786-0): > 100 µM | IC50 (HK-2): 1.1 µM | IC50 (OS-RC-2): > 100 µM

COc1nc(C/C=C(\C)C/C=C/C(C)=C/[C@@H](C)[C@@H](O[C@@H]2O[C@H](CO[C@H]3O[C@H](CO)[C@H](O)[C@H](O)[C@H]3O)[C@@H](O)[C@H](O)[C@H]2O)/C(C)=C/CO)c(C)c(O)c1OC
IC50 (ACHN [1]): > 100 µM | IC50 (786-0): > 100 µM | IC50 (HK-2): > 100 µM | IC50 (OS-RC-2): > 100 µM

COc1nc(C/C=C(\C)C/C=C/C(C)=C/[C@@H](C)[C@@H](O[C@@H]2O[C@H](CO)[C@@H](O)[C@H](O)[C@H]2O)[C@@]2(C)O[C@@H]2C)c(C)c(O)c1OC
IC50 (ACHN [1]): 2.8 µM | IC50 (786-0): 19 µM | IC50 (OS-RC-2): 30 µM

C/C=C/[C@H](O)[C@H](C)/C=C(C)/C=C/C/C(C)=C/Cc1nc(OC)c(OC)c(O)c1C
IC50 (ACHN [1]): 4.1 µM | IC50 (786-0): > 100 µM | IC50 (ACHN [2]): 11 µM | IC50 (OS-RC-2): 11 µM

COc1nc(C/C=C(\C)C/C=C/C=C/[C@@H](C)[C@@H](O[C@@H]2O[C@H](CO)[C@@H](O)[C@H](O)[C@H]2O)/C(C)=C/CO)c(C)c(O)c1OC
IC50 (ACHN [1]): 2.5 µM | IC50 (786-0): 28 µM | IC50 (OS-RC-2): 79 µM

C/C=C(\C)[C@H](O[C@@H]1O[C@H](CO)[C@@H](O)[C@H](O)[C@H]1O)[C@H](C)/C=C(\C)[C@@H](OC)[C@@H](O)C/C(C)=C/Cc1nc(OC)c(OC)c(O)c1C
IC50 (ACHN [1]): 2.4 µM | IC50 (786-0): > 100 µM | IC50 (OS-RC-2): > 100 µM

COc1nc(C/C=C(\C)C[C@H](O)[C@H](OC)/C(C)=C/[C@@H](C)[C@@H](O[C@@H]2O[C@H](CO)[C@@H](O)[C@H](O)[C@H]2O)/C(C)=C/CO)c(C)c(O)c1OC
IC50 (ACHN [1]): 60 µM | IC50 (786-0): > 100 µM | IC50 (OS-RC-2): > 100 µM

C/C=C(\C)[C@H](O[C@@H]1O[C@H](CO[C@H]2O[C@H](CO)[C@@H](O)[C@H](O)[C@H]2O)[C@@H](O)[C@H](O)[C@H]1O)[C@H](C)/C=C(C)/C=C/C/C(C)=C/Cc1nc(OC)c(OC)c(O)c1C
IC50 (ACHN [1]): 21 µM | IC50 (786-0): > 100 µM | IC50 (HK-2): > 100 µM | IC50 (OS-RC-2): > 100 µM
